Sampled rows, rich in hits. Any-hit rate of the full collection: about 1%.
eIF2B yeast act – GCN4-lacZ reporter reduction in eIF2B-epsilon mutant yeast, primary screen, S. cerevisiae, eIF2B-epsilon R284H, Beta-Glo luminescence | inhibition, % at 25 µM (by protocol) | 27,000 tested, 0.91% active | AID 688, 2007;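 active = mutant luminescence inhibited past about 50% while wild type luminescence and mutant growth stay under set limits, limit read from the data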
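System: Yeast eIF2B-epsilon R284H mutant carrying GCN4–beta-galactosidase fusion | Read-out basis: Percent inhibition, luminescence and growth | Compound: 25 µM single dose | Times: 16 h at 30 °C exposure | Measured by: Luminescence and A595 | Buffer or medium: YPD medium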
Yeast growth tox – yeast growth toxicity, wild-type and mutant, primary screen, cytotoxicity control for eIF2B function restoration project, wild-type and eIF2Bepsilon R284H mutant, A595. 30,000 tested, 0.3% active. growth inhibition, % at 25 µM (by protocol). AID 685, 2007. S. cerevisiae wild-type growth, A595 turbidity, 16 h;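 active = mutant and wild-type yeast strains alike exhibit over 30% growth inhibition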;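 also: 0% = untreated cell controls and 100% = YPD media blanks without cells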
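Test system: Wild-type and eIF2Bepsilon-R284H mutant S. cerevisiae, screened separately | Dosing: Single 25 µM compound dose in 0.2% DMSO | Schedule: 16 h compound exposure during growth at 30 °C | Detection: A595 turbidity | Evaluation: Growth inhibition (%) versus cell controls and blanks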
The depositor's hits bear a star; / = not tested or not shown.

SMILES	eIF2B yeast act	Yeast growth tox
CCOC(=O)CSc1nc2c(c(=O)[nH]c(=O)n2C)n1C/C=C(/C)Cl	22.3	2.0
COC(=O)c1ccc(CC(=O)c2c(C)cc(O)cc2O)o1	7.8	30.4
N#CC1=C(N)N2C(=C(C#N)C1c1ccccc1)Sc1ccccc12 (stereo not given)	13.8	7.2
CC(C)(C)CC(C)(C)NC(=O)CSCC(=O)Nc1ccc2ccccc2c1	20.4	-22.0
Cc1csc(NC(=O)c2cccn2C)n1	51.1*	-4.3
Cc1cc2c(c(=O)n1CC1CCCO1)C(c1ccco1)C(C#N)=C(N)O2 (stereo not given)	64.4*	7.5
Cc1ccc(S(=O)(=O)/C(C#N)=C/c2c(N3CCC(C(N)=O)CC3)nc3ccccn3c2=O)cc1	10.2	14.3
O=C(NCc1ccncc1)c1ccc(Cl)c(S(=O)(=O)N2CCOCC2)c1	19.2	/
CCC(=O)N1CCc2cc(S(=O)(=O)NC(C(=O)NCc3ccccc3)C(C)C)ccc21 (stereo not given)	55.1*	2.7
CCOC(=O)C1=C(N)N2C(=O)C(C)SC2=C(C(=O)OC)C1c1ccccc1OC (stereo not given)	/	68.7*
CSc1nnc(-c2ccccc2)o1	2.0	4.2
COc1cccc(C(=O)Nc2cccc(C(=O)N3CCOCC3)c2)c1	59.2*	8.7
Cc1csc(NC(=O)CSc2nc(C)cs2)n1	15.9	10.2
COc1ccc(Cl)cc1NC(=O)C(=O)NC1CCCCCC1	18.7	12.5
O=C(Nc1ccccc1N1CCN(C(=O)c2ccccc2)CC1)c1cc2ccccc2o1	50.0*	-30.0
CCOC(=O)CC1=NC(=O)CS1	63.9*	2.6
COc1ccc(C2Oc3ccccc3N2C(C)=O)cc1 (stereo not given)	0.2	-34.0
Cc1ccc(CN(CC2CCCO2)C(=O)CN2C(=O)C(C(C)C)Oc3ccccc32)o1 (stereo not given)	58.9*	15.7
N#CC(C(=O)OC1CCCCC1)c1nc2ccccc2nc1N1CCOCC1 (stereo not given)	51.4*	-12.9
CC(C)(Oc1ccc(Cl)cc1)C(=O)NCc1ccco1	21.9	28.6
O=C(CSc1nnc(-c2ccco2)o1)NC(=O)Cc1ccccc1	23.9	7.8
COc1cc(/C(C#N)=C/c2ccccc2)c([N+](=O)[O-])cc1OC	-1.9	-4.6
COc1ccc(NC(=O)C(=O)NCCN2CCN(C(=O)c3cccs3)CC2)cc1	51.6*	-22.6
CCCCCOC(=O)Cn1c(SCC(=O)Nc2ccccc2)nc2c1c(=O)[nH]c(=O)n2C	59.5*	-19.7
CC(=O)Nc1ccc(C(=O)N2CCN(C(=O)c3ccco3)CC2)cc1	12.7	-1.7
SMILES	eIF2B yeast act	Yeast growth tox
CCOC(=O)c1cc(S(=O)(=O)N2CCN(C(=O)OCC)CC2)cn1C	67.3*	-1.1
CC(C)=CC(=O)Nc1ccc2c(c1)OCO2	54.2*	26.1
CC1(C)Oc2ccc3ccc(=O)oc3c2/C(=C/NCCN/C=C2\C(=O)C(C)(C)Oc3ccc4ccc(=O)oc4c32)C1=O	/	-1.5
Cc1nc2ccc(-c3ccccc3)cc2o1	4.7	32.4*
CCCC1CC(C)(c2csc(Nc3ccc(OCC)cc3)n2)OC1=O (stereo not given)	54.0*	-2.3
C=CCc1c(C)c(C#N)c2nc3ccccc3n2c1NCCN(C)C	94.7	95.5*
COc1ccc2[nH]c(=O)c(CN(Cc3nnnn3Cc3ccccc3)CC3CCCO3)cc2c1 (stereo not given)	-7.2	0.3
OC(Cn1cncn1)(c1ccccc1)c1ccccc1	/	85.8*
Cc1ccc(C)c(N2CCN(S(=O)(=O)c3ccc4c(c3)CCC(=O)N4)CC2)c1	22.5	7.9
Clc1ccc(Cl)c(-c2ccc(/C=N/c3ncn[nH]3)o2)c1	-25.9	3.2
Cc1cccc(C(=O)Nc2cccc(C(=O)N3CCOCC3)c2)c1	21.7	3.5
O=c1ccnc(S/C=C/c2ccccc2)[nH]1	66.4*	6.6
C=CCC(NC(C)c1ccccc1)c1ccco1 (stereo not given)	13.8	-7.0
Cc1cc(=O)oc2ccc(OCC(=O)N3CCc4ccccc43)cc12	50.1*	5.5
O=C(CC1CCCCC1)Nc1ncn[nH]1	-3.9	0.3
COc1ccc(C2=CC(c3sccc3C)n3nnnc3N2)cc1 (stereo not given)	56.2*	13.8
Cc1cc(=O)oc2cc(OCC(=O)N3CCCc4ccccc43)ccc12	-7.3	2.9
O=C(CN(CC1CCCO1)C(=O)CCC(=O)Nc1ccccn1)NCc1ccccc1 (stereo not given)	-9.1	24.7
O=c1[nH]ncc(NCCCO)c1Cl	17.7	11.2
Cc1ccc(CSCC(=O)Nc2ccc3c(c2)OCO3)cc1	/	13.5
O=C(CSc1ncn[nH]1)Nc1ccccc1Sc1ccc(Cl)cc1	18.9	-7.0
CCOC(=O)Cc1csc(NC(=O)CSc2nc(N)c3c(C)c(C)sc3n2)n1	/	14.6
CC(C)C1Oc2ccccc2N(CC(=O)N(Cc2ccccn2)CC2CCCO2)C1=O (stereo not given)	58.9*	-2.2
O=C(CSc1nnc(C2CC2)n1-c1ccccc1)Nc1ccc(N2CCOCC2)cc1	23.6	6.7
Cc1nc2c(Br)cc(Br)cc2cc1O	-20.1	35.0
SMILES	eIF2B yeast act	Yeast growth tox
O=C(O)c1c[nH]c2ccc(S(=O)(=O)N3CCN(c4ccc(F)cc4)CC3)cc2c1=O	10.5	17.7
O=C(Nc1ccc2c(c1)OCO2)c1noc2c1CCCCC2	11.4	1.6
O=C(c1ccccc1)N1CCCCC(S(=O)(=O)c2ccc3ccccc3c2)C1=O (stereo not given)	/	2.8
COc1cc(S(=O)(=O)N(Cc2ccc(C)cc2)Cc2ccco2)ccc1-n1cnnn1	13.2	-13.3
CCCCNC(=O)c1ccc(CNc2c(N3CCC(C(=O)OCC)CC3)c(=O)c2=O)cc1	15.5	8.6
COc1ccc(Cl)cc1Nc1nc(C)cc(C)c1C(N)=O	20.1	3.3
Cc1ccc(/C=N/NC(=O)CC2N=C(Cc3ccccc3)NNC2=O)cc1 (stereo not given)	17.2	-1.3
COc1ccc(S(=O)(=O)N(CCc2ccccc2)CC(=O)O)cc1C	17.4	2.6
O=CNc1ccc(S(=O)(=O)NCc2ccccc2)cc1	-10.2	14.8
Cc1cc2ncc(C(=O)Nc3ccccc3)c(C)n2n1	51.9*	4.5
CC(C)OC(=O)CSc1nc2ccccc2s1	/	-12.0
CC(=O)c1ccc(NC(=O)c2noc3c2CCCCC3)cc1	69.4*	-9.0
COC(=O)c1cc(COc2ccc3oc(C)c(C(=O)OC(C)C)c3c2)c(C)o1	16.7	5.4
COc1ccc(Nc2nc(N3CCCCC3)nc3ccccc23)c(OC)c1	5.9	-7.7
O=C(CN(Cc1ccccc1F)C(=O)Cn1nnc(-c2cccs2)n1)NC1CCCCC1	24.0	7.5
Cc1ccc(NC2SC(=O)N(CC(=O)O)C2=O)cc1 (stereo not given)	/	18.5
c1ccc(NCn2cncn2)nc1	9.8	3.1
COC(=O)c1cc2nc(-c3ccc(OC)cc3)cc(C(F)(F)F)n2n1	-11.3	-16.6
CCC(=O)N(Cc1cc(=O)[nH]c2ccccc12)c1cccc(C)c1	51.2*	-20.3
COc1ccc(CCN2C(=NC(=O)CCC(=O)O)SC3CS(=O)(=O)CC32)cc1 (stereo not given)	31.0	-15.7
CCC(=O)Nc1cccc(NC(=O)CSc2nnc(-c3ccc(NS(C)(=O)=O)cc3)n2CC)c1	21.7	19.3
CCC(Sc1nc2sc(C(=O)OC)c(C)c2c(=O)n1N)C(=O)NCC1CCCO1 (stereo not given)	50.3*	-21.7
COc1cc(Cl)c(S(=O)(=O)NCc2ccccn2)cc1Cl	/	7.7
COc1ccc(-c2nn(-c3ccccc3)cc2/C=N/N2C(=O)CSC2=S)cc1	25.2	-5.2
Cc1ccc(-n2c(N)c(C(N)=O)sc2=S)c(C)c1	-13.4	5.5
Cc1cc(NC(=O)c2cc(-c3cccs3)on2)no1	0.3	30.7*

Source: PubChem BioAssay (PCMD)
